Reference: ChEMBL document CHEMBL1137767, “2-(3-Aryl-2-propenoyl)-3-methylquinoxaline-1,4-dioxides: a novel cluster of tumor-specific cytotoxins which reverse multidrug resistance” (Bioorg Med Chem, 2009)
The source made the active and inactive calls. The rule behind the calls is not given here.

Tests used:
Hs-578T = test: Growth inhibition of human Hs 578T cells at 10 uM; assay type: functional, cell-based
How it was run: (§1)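 Human tumor cell line panel (59 lines across leukemia, melanoma, non-small cell lung, colon, CNS, ovarian, renal, prostate, breast) treated at a single 10 uM concentration; growth inhibition recorded per line.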

MCF7 = test: Growth inhibition of human MCF7 cells at 10 uM; assay type: functional, cell-based; how it was run: as §1
HSC-2 = test: Cytotoxicity against human HSC2 cells after 48 hrs; assay type: functional; settings: HSC-2, 48 h
[1] = molecular target: T1, ATP-dependent translocase ABCB1 (Homo sapiens, UniProt P08183); test: Reversal of P-glycoprotein-mediated multidrug resistance in human MDR1 gene transfected mouse L5178Y cells assessed as fluorescence activity ratio at 20 uM by rhodamine 123 accumulation assay; assay type: cell-based
T1 sequence (P08183 whole entry): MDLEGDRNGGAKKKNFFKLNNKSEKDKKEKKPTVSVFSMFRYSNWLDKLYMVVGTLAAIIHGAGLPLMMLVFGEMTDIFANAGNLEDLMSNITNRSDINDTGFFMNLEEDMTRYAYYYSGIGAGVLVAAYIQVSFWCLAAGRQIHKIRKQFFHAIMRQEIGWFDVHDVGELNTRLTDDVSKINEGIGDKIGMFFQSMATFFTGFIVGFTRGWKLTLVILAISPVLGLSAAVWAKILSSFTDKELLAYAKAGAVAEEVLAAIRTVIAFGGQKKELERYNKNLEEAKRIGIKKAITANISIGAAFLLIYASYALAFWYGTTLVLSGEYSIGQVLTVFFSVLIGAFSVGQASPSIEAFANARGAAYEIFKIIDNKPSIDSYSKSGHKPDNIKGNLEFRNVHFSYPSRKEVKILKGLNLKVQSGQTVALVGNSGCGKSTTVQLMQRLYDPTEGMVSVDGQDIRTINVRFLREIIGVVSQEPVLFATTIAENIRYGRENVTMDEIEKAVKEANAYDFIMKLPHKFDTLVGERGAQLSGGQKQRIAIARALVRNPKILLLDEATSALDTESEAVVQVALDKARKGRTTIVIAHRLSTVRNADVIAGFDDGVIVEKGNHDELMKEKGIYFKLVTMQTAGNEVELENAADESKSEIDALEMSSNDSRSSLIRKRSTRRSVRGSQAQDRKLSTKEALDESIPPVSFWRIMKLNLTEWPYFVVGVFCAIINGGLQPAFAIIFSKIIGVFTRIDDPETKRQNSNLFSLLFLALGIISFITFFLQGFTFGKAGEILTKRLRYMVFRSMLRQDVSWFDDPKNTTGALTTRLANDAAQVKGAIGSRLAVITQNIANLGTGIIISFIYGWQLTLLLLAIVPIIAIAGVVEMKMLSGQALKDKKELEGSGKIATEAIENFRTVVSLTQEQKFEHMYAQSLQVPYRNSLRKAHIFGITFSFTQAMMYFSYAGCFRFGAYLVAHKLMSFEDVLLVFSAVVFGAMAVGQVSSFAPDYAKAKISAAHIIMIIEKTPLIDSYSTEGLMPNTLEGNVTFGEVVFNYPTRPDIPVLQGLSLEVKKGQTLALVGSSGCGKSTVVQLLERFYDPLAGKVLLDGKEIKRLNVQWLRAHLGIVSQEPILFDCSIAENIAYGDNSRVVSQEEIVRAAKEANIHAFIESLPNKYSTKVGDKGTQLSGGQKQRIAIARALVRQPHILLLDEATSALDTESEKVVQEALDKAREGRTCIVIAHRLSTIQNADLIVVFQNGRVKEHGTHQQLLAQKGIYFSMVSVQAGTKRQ
How it was run: (§2)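 Murine L-5178Y lymphoma cells transfected with human MDR1 gene (P-gp-overexpressing), alongside parental cells, treated or untreated with compound; rhodamine 123 accumulation measured by fluorescence; FAR = ratio of fluorescence intensity in treated versus untreated cells, values above 1 taken as MDR reversal.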

OVCAR-8 = test: Growth inhibition of human OVCAR8 cells at 10 uM; assay type: functional, cell-based; how it was run: as §1
[2] = Cytotoxicity against human HPLF cells after 48 hrs; assay type: cell-based
NCI-H460 = test: Growth inhibition of human NCI-H460 cells at 10 uM; assay type: functional, cell-based; how it was run: as §1
K562 = test: Growth inhibition of human K562 cells at 10 uM; assay type: functional, cell-based; how it was run: as §1
UACC-62 = test: Growth inhibition of human UACC62 cells at 10 uM; assay type: functional, cell-based; how it was run: as §1
HCT-116 = test: Growth inhibition of human HCT116 cells at 10 uM; assay type: functional, cell-based; how it was run: as §1
SF-295 = test: Growth inhibition of human SF295 cells at 10 uM; assay type: functional, cell-based; how it was run: as §1
IGROV-1 = test: Growth inhibition of human IGROV1 cells at 10 uM; assay type: functional, cell-based; how it was run: as §1
U-251 = test: Growth inhibition of human U251 cells at 10 uM; assay type: functional, cell-based; how it was run: as §1
HSC-4 = test: Cytotoxicity against human HSC4 cells after 48 hrs; assay type: functional; settings: HSC-4, 48 h
OVCAR-4 = test: Growth inhibition of human OVCAR4 cells at 10 uM; assay type: functional, cell-based; how it was run: as §1
EKVX = test: Growth inhibition of human EKVX cells at 10 uM; assay type: functional, cell-based; how it was run: as §1
PC-3 = test: Growth inhibition of human PC3 cells at 10 uM; assay type: functional, cell-based; how it was run: as §1
HCC 2998 = test: Growth inhibition of human HCC2998 cells at 10 uM; assay type: functional, cell-based; how it was run: as §1
NCI/ADR-RES = test: Growth inhibition of human NCI/ADR-RES cells at 10 uM; assay type: functional, cell-based; how it was run: as §1
HL-60 [3] = test: Growth inhibition of human HL60 cells at 10 uM; assay type: functional, cell-based; how it was run: as §1
CAKI-1 = test: Growth inhibition of human Caki1 cells at 10 uM; assay type: functional, cell-based; how it was run: as §1
NCI-H23 = test: Growth inhibition of human NCI-H23 cells at 10 uM; assay type: functional, cell-based; how it was run: as §1
HOP-92 = test: Growth inhibition of human HOP92 cells at 10 uM; assay type: functional, cell-based; how it was run: as §1
CCRF-CEM [4] = test: Growth inhibition of human CCRF-CEM cells at 10 uM; assay type: functional, cell-based; how it was run: as §1
[5] = Cytotoxicity against human HPC cells after 48 hrs; assay type: cell-based
DU-145 = test: Growth inhibition of human DU145 cells at 10 uM; assay type: functional, cell-based; how it was run: as §1
HL-60 [6] = test: Cytotoxicity against human HL60 cells after 48 hrs; assay type: functional; settings: HL-60, 48 h
LOX IMVI = test: Growth inhibition of human LOXIMVI cells at 10 uM; assay type: functional, cell-based; how it was run: as §1
A498 = test: Growth inhibition of human A498 cells at 10 uM; assay type: functional, cell-based; how it was run: as §1
RPMI8266 = test: Growth inhibition of human […] cells at 10 uM; assay type: functional, cell-based; how it was run: as §1
OVCAR-3 = test: Growth inhibition of human OVCAR-3 cells at 10 uM; assay type: functional, cell-based; how it was run: as §1
T47D = test: Growth inhibition of human T47D cells at 10 uM; assay type: functional, cell-based; how it was run: as §1
M14 = test: Growth inhibition of human M14 cells at 10 uM; assay type: functional, cell-based; how it was run: as §1
[7] = Growth inhibition of human Molt4/C8 cells after 3 days; assay type: functional, cell-based; settings: MOLT-4, 72 h
How it was run: (§3)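 Human CEM and Molt 4/C8 T-lymphocytes were grown for three days with or without serial dilutions of the compound. IC50 is the concentration that inhibits cell growth by 50%.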

SW-620 = test: Growth inhibition of human SW620 cells at 10 uM; assay type: functional, cell-based; how it was run: as §1
MDA-MB-435 = test: Growth inhibition of human MDA-MB-435 cells at 10 uM; assay type: functional, cell-based; how it was run: as §1
[8] = molecular target: T1, ATP-dependent translocase ABCB1; test: Reversal of P-glycoprotein-mediated multidrug resistance in human MDR1 gene transfected mouse L5178Y cells assessed as fluorescence activity ratio at 200 uM by rhodamine 123 accumulation assay; assay type: cell-based; how it was run: as §2
HCT-15 = test: Growth inhibition of human HCT15 cells at 10 uM; assay type: functional, cell-based; how it was run: as §1
[9] = Cytotoxicity against human HGF cells after 48 hrs; assay type: cell-based
RXF 393 = test: Growth inhibition of human RXF393 cells at 10 uM; assay type: functional, cell-based; how it was run: as §1
UO-31 = test: Growth inhibition of human UO31 cells at 10 uM; assay type: functional, cell-based; how it was run: as §1
A549 = test: Growth inhibition of human A549 cells at 10 uM; assay type: functional, cell-based; how it was run: as §1
MDA-MB-468 = test: Growth inhibition of human MDA-MB-468 cells at 10 uM; assay type: functional, cell-based; how it was run: as §1
CCRF-CEM [10] = test: Growth inhibition of human CEM cells after 3 days; assay type: functional, cell-based; settings: 72 h; how it was run: as §3
HSC-3 = test: Cytotoxicity against human HSC3 cells after 48 hrs; assay type: functional; settings: HSC-3, 48 h
SNB-75 = test: Growth inhibition of human SNB75 cells at 10 uM; assay type: functional, cell-based; how it was run: as §1
NCI-H522 = test: Growth inhibition of human NCI-H522 cells at 10 uM; assay type: functional, cell-based; how it was run: as §1

For `COc1ccc(/C=C/C(=O)c2c(C)[n+]([O-])c3ccccc3[n+]2[O-])cc1`, the “growth inhibition (GI)” value (Hs-578T) was “Active”, the “growth inhibition (GI)” value (MCF7) was “Active” and the CC50 (HSC-2) was 20 µM. For the same molecule, the Ratio [1] was 4.25, the “growth inhibition (GI)” value (OVCAR-8) was “Active” and the CC50 at 48 h [2] was 93 µM. The “growth inhibition (GI)” value (NCI-H460) was “Active”, the “growth inhibition (GI)” value (K562) was “Active” and the “growth inhibition (GI)” value (UACC-62) was “Active”. For the same molecule, the “growth inhibition (GI)” value (HCT-116) was “Active”, the “growth inhibition (GI)” value (SF-295) was “Active” and the “growth inhibition (GI)” value (IGROV-1) was “Active”. For the same molecule, the “growth inhibition (GI)” value (U-251) was “Active”, the CC50 (HSC-4) was 11 µM and the “growth inhibition (GI)” value (OVCAR-4) was “Active”. The “growth inhibition (GI)” value (EKVX) was “Active”, the “growth inhibition (GI)” value (PC-3) was “Active” and the “growth inhibition (GI)” value (HCC 2998) was “Active”. For the same molecule, the “growth inhibition (GI)” value (NCI/ADR-RES) was “Active”, the “growth inhibition (GI)” value (HL-60 [3]) was “Active” and the “growth inhibition (GI)” value (CAKI-1) was “Active”. For the same molecule, the “growth inhibition (GI)” value (NCI-H23) was “Active”, the “growth inhibition (GI)” value (HOP-92) was “Active” and the “growth inhibition (GI)” value (CCRF-CEM [4]) was “Active”. For the same molecule, the CC50 at 48 h [5] was 92 µM, the “growth inhibition (GI)” value (DU-145) was “Active” and the CC50 (HL-60 [6]) was 16 µM. For the same molecule, the “growth inhibition (GI)” value (LOX IMVI) was “Active”, the “growth inhibition (GI)” value (A498) was “Active” and the “growth inhibition (GI)” value (RPMI8266) was “Active”. For the same molecule, the “growth inhibition (GI)” value (OVCAR-3) was “Active”, the “growth inhibition (GI)” value (T47D) was “Active” and the “growth inhibition (GI)” value (M14) was “Active”. The IC50 [7] was 25.8 µM, the “growth inhibition (GI)” value (SW-620) was “Active” and the “growth inhibition (GI)” value (MDA-MB-435) was “Active”. The Ratio [8] was 31.7, the “growth inhibition (GI)” value (HCT-15) was “Active” and the CC50 at 48 h [9] was 52 µM. For the same molecule, the “growth inhibition (GI)” value (RXF 393) was “Active”, the “growth inhibition (GI)” value (UO-31) was “Active” and the “growth inhibition (GI)” value (A549) was “Active”. The “growth inhibition (GI)” value (MDA-MB-468) was “Active”, the IC50 (CCRF-CEM [10]) was 27.6 µM and the CC50 (HSC-3) was 23 µM. The “growth inhibition (GI)” value (SNB-75) was “Active” and the “growth inhibition (GI)” value (NCI-H522) was “Active”.
